# Mot1-301 SUMO: yeast Mot1-301 growth rescue at high temperature, primary screen, SUMOylation pathway inhibitor project, S. cerevisiae, ATP luminescence, 38.5C; AID 2716, 2010; growth rescue, % at 18.8 µM; S. cerevisiae Mot1-301 growth rescue; percent above DMSO median, 100 means doubled; 1% of 320,000 active;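 active means every valid replicate shows activation above 250% relative to neutral control wells; inactive means the rest, any valid replicate at or below 250%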;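 further: OY570 slx delta 5 strain wells were the positive control but not used for scaling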
# SUMO HTRF inh: inhibitors of in vitro SUMOylation cascade, primary screen, biochemical, HTRF, uHTS | SUMO-conjugating enzyme UBC9 (Homo sapiens), P63279 | 0.36% of 290,000 active | HTRF SUMOylation assay, SAE1/SAE2 + UBC9 | inhibition, % at 35 µM; in the data active means inhibition above about 50%, passing the limit was not always enough; inconclusive means no clear call, values can overlap the other calls
# Target sequence (P63279 whole entry, looked up): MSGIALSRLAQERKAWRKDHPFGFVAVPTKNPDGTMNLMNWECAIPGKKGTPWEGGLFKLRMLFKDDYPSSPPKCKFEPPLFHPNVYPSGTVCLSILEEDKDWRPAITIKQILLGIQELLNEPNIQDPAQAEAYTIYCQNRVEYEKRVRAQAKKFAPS
# NALP1 inh: NALP1 inflammasome inhibitors in reconstituted yeast, colorimetric, S. cerevisiae, triplicate retest; S. cerevisiae NALP1/ASC/caspase-1 growth, X-gal OD620, 72 h; 0.61% of 280,000 active; inhibition, % at 10 µM; in the data active means inhibition mostly above about 24%, no sharp cut-off; inactive means mostly below about 32%
# FID counter: compounds displacing fluorescent DNA intercalator, primary screen, artefact control for HCV NS3 helicase inhibitor project, biochemical, FID fluorescence; DNA fluorescent intercalator displacement; inhibition, % at 7.9 µM; AID 1845, 2009; 0.17% of 290,000 active; in the data active means inhibition above about 37%;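 further: 0% = vehicle and 100% = reference compound; higher means more ethidium bromide displaced from hairpin DNA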
# VIM-2 inh: VIM-2 metallo-beta-lactamase inhibitors, primary screen, biochemical, epi-absorbance readout, Pseudomonas aeruginosa enzyme; purified VIM-2, nitrocefin hydrolysis, epi-absorbance fluorescence; inhibition, % at 5.6 µM; 0.89% of 290,000 active; AID 1527, 2009;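 active means inhibition above the mean of all tested compounds plus 3 SD, cutoff set per screening run, cut at about 7.5% in these data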;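 further: red hydrolysis product quenches plate fluorescence so inhibitors raise well fluorescence; 0% = enzyme with DMSO and 100% = DMSO without enzyme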
# IMP-1 inhibitor: IMP-1 metallo-beta-lactamase inhibitors, primary screen, biochemical, epi-absorbance readout, Pseudomonas aeruginosa enzyme; metallo-beta-lactamase IMP-1 (Pseudomonas aeruginosa); purified IMP-1, nitrocefin hydrolysis, epi-absorbance fluorescence; inhibition, % at 5.6 µM; 0.45% of 290,000 active; AID 1556, 2009;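 active means inhibition above the mean plus 3 SD of all compounds in the same screening run, cut at about 4.5% in these data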;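 further: 0% = IMP-1 with DMSO and 100% = DMSO wells lacking enzyme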
#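 System – purified recombinant IMP-1 beta-lactamase · Input – IMP-1 dispensed at 0.2 nM · Timing – 15 min preincubation plus 25 min reaction at 25 °C · Signal – Epi-absorbance fluorescence, 480 nm excitation, 530 nm emission · Measure – percent IMP-1 inhibition derived from blank-referenced optical density · Controls – Enzyme-plus-DMSO low control, enzyme-free DMSO high control · Replication – singlicate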
# Starred values were filed as active, the others as inactive; u = inconclusive; x = no result given. Hits are enriched below; roughly 2.9% of the tested compounds scored in any of these assays.
SMILES,Mot1-301 SUMO,SUMO HTRF inh,NALP1 inh,FID counter,VIM-2 inh,IMP-1 inhibitor
CC(=O)c1nnn(-c2ccc([N+](=O)[O-])cc2C)c1C,11.4,14.2,-1.8,4.8,-0.1,-2.2
Cc1ccc(CN2C(=O)CSC2c2ccc(F)cc2)cc1 (stereo not drawn),-0.2,16.2,6.8,-20.4,1.1,-2.8
COc1ccc2nc(NC(=O)CSc3nnc(C)n3N)sc2c1,305.4*,-0.8,8.7,-2.1,-3.0,-0.7
CCOc1ccc(CNC(=S)Nc2ccccc2)cc1Cl,-12.2,-3.1,-13.2,-1.6,-1.2,6.3*
Cc1cc(C)cc(-n2c(C)cc(/C=N/NC(=O)c3ccncc3)c2C)c1,154.0,10.6,-6.5,-12.5,-1.9,-1.9
CC(NC(=O)CN1CCN(Cc2cccc(F)c2)CC1)c1ccccc1 (stereo not drawn),4.3,1.7,x,-7.8,0.9,-1.3
Nc1cccc2c1C(=O)N(C(=O)/C=C/c1cccc(Br)c1)C2=O,x,37.2,5.1,-13.7,0.5,4.8*
CCOc1ccc(CNC(=O)Cn2c(=O)c3cccn3c3ccccc32)cc1,-6.9,18.1,18.3,-31.0,-1.2,6.2*
O=c1oc2c(CN3CCCCC3)c(O)ccc2cc1-c1nc2ccccc2[nH]1,x,18.4,9.7,x,x,x
O=C(Oc1ccc(-n2cnnn2)cc1)c1ccccc1,7.8,8.3,-4.3,2.4,1.4,-1.2
CCOC(=O)Cn1c2ccc(OC)cc2c2nc3ccccc3nc21,-23.9,53.9*,3.9,-0.4,-3.6,-2.6
COc1ccc(-n2cnc3cc(C(=O)NCCN4CCOCC4)ccc32)cc1,-3.7,3.0,4.7,-5.1,-1.5,-1.5
CC1Oc2ccccc2C=C1C1/C(=C(/O)c2ccccc2)C(=O)C(=O)N1CCCN(C)C (stereo not drawn),285.8*,25.6,11.2,-6.5,-1.5,1.7
CN(CC1CCCO1)S(=O)(=O)c1ccc(C(=O)Nc2ccc(S(N)(=O)=O)cc2)cc1 (stereo not drawn),-2.0,21.5,9.8,-7.5,2.2,4.8*
N#Cc1nccnc1S(=O)(=O)c1cccs1,361.3*,21.8,23.4*,1.4,-0.1,-0.9
CCN1CCN(CC(=O)Nc2c(OC)cccc2OC)CC1,-9.2,20.4,1.0,3.8,-2.8,5.5*
O=Cc1sc([O-])nc1-[n+]1ccc2ccccc2c1,-13.1,10.4,5.5,-0.7,-3.0,-3.3
c1ccc(-c2ccc3c(c2)c2c4n3CCN=C4CCC2)cc1,128.8,32.3,14.8,12.3,-0.9,5.3*
CCOc1cc(Cl)c(S(=O)(=O)NCCCn2ccnc2)cc1Cl,356.0*,9.6,x,5.8,-0.4,-5.4
CCCNC(=O)c1ccc(N2CCC3(CC2)CC(c2ccccc2)=NO3)c(NC(=O)Cc2ccc(F)cc2)c1,15.6,-7.0,-15.3,-25.9,-1.4,9.9*
O=C(c1cccn2c(=O)c3cc(Br)ccc3nc12)N1CCN(c2ccccn2)CC1,10.4,13.7,8.1,1.6,1.1,0.1
O=C(CSc1nnc(CNC(=O)c2ccco2)o1)Nc1ccc(F)cc1F,276.6,9.0,-14.1,-10.9,-2.1,-2.0
CC(C)(C)n1nc(-c2ccc(F)cc2)c2c(N)ncnc21,-1.4,15.6,91.7*,-11.0,-0.2,-0.9
Cc1cc(C(=O)NCCC(c2ccccc2)c2ccccc2)c(C)o1,-0.1,-11.6,40.4*,-13.9,-1.2,0.4
Cc1ccc(NC(=O)CSc2nc3ccccc3nc2N2CCOCC2)cc1,10.5,-11.6,9.4,-38.2,-3.1,-0.9
SMILES,Mot1-301 SUMO,SUMO HTRF inh,NALP1 inh,FID counter,VIM-2 inh,IMP-1 inhibitor
Cc1c(C(=O)N2CCC(n3nccc3NC(=O)C3CC3)CC2)[nH]c2ccc(Cl)cc12,2.0,-5.3,-0.1,-34.9,-2.1,-3.0
COc1cc2c(C(=O)Nc3ccc4c(c3)OCO4)cn(CC(C)C)c(=O)c2cc1OC,343.2*,12.8,26.1,-30.4,-3.8,-3.3
CC(C)=C(NC(=O)c1ccccc1)C(=O)NCCc1nc2ccccc2[nH]1,-22.1,x,-20.2,-4.9,-2.5,-4.2
O=C(COc1cccc(C(F)(F)F)c1)NCC(c1cccs1)N1CCOCC1 (stereo not drawn),0.1,x,x,x,x,x
Cc1cc(C)nc(/N=C(\N)Nc2ccc(OCCC(C)C)cc2)n1,-13.9,30.9,32.8*,10.6,0.6,0.7
COc1cc(C(=O)NNC(=O)CNC(=O)c2ccc(Br)o2)cc(OC)c1OC,1.5,5.6,2.2,-10.0,-3.8,-3.4
CN(Cc1nc2ccccc2c(=O)[nH]1)C(=O)c1cccc(S(=O)(=O)N2CCc3ccccc32)c1,27.3,x,x,x,x,x
CCC(=O)N1CCCN(S(=O)(=O)c2ccc(C)cc2)C1c1ccc(OC)cc1 (stereo not drawn),276.8,5.6,8.7,-33.8,-1.4,-4.0
COc1cccc(C2C(C(=O)c3ccco3)=C(O)C(=O)N2CCN(C)C)c1OC (stereo not drawn),469.6*,13.0,32.9,-4.8,-2.8,-3.0
N=C1/C(=C/c2ccc(-c3cccc(C(=O)O)c3)o2)C(=O)N=C2SC=C(c3ccccc3)N12,4.7,78.0*,-2.9,-13.2,-0.2,3.1
C#CCOCCOCCOCCNc1nc(N2CCN(C(=O)[C@H](CCC(=O)O)n3cc(C(N)Cc4ccc(O)cc4)nn3)CC2)nc(N2CCN(C(=O)[C@H](Cc3cc4ccccc4[nH]3)n3cc(C(N)CC(C)C)nn3)CC2)n1 (stereo partly drawn),39.5,6.2,-9.2,24.9,-1.3,-4.3
COCCn1c(=N)c(C(=O)NCCc2ccc(OC)cc2)cc2c(=O)n3cccc(C)c3nc21,5.9,20.3,-4.8,14.2,1.1,-3.2
CCOc1ccc(C2=Nn3c(nnc3-c3ccco3)SC2)cc1,5.6,21.9,17.3,-7.5,2.3,-3.1
Cc1ccc(-c2nn3nnnc3c3ccccc23)cc1C,x,-13.0,5.9,0.3,-0.2,-0.2
CCOc1ccccc1-n1c(SCC(=O)N(CC)CC)nnc1-c1ccccn1,-10.5,-18.5,-9.2,-24.2,-1.2,5.7*
CCn1c(=S)sc2c(=O)n(CC(=O)Nc3cccc(Cl)c3)c(C)nc21,28.2,8.6,-1.8,-3.8,-0.3,1.1
O=C(Oc1cccc2cccnc12)c1ccco1,3.5,-37.3,-17.5,2.6,-2.1,-3.6
CSc1nnc2c3cc(F)ccc3n(Cc3ccccc3)c2n1,-28.3,-7.1,7.1,x,x,x
O=C(COc1ccc(Br)cc1)N(CCO)CCO,-15.6,18.8,-11.7,3.6,-2.2,-2.9
Clc1ccc(CN2CCC(Cc3ccccc3)CC2)cc1,67.1,0.6,28.0,9.8,2.7,-0.7

# High-throughput results deposited in PubChem BioAssay by several laboratories.
